{"data": "Assay results collected from several papers", "target": "Rhodopsin kinase GRK7 (GRK7, Homo sapiens, UniProt Q8WTQ7)", "Sequence (Q8WTQ7 1-553, as in one of the studies)": "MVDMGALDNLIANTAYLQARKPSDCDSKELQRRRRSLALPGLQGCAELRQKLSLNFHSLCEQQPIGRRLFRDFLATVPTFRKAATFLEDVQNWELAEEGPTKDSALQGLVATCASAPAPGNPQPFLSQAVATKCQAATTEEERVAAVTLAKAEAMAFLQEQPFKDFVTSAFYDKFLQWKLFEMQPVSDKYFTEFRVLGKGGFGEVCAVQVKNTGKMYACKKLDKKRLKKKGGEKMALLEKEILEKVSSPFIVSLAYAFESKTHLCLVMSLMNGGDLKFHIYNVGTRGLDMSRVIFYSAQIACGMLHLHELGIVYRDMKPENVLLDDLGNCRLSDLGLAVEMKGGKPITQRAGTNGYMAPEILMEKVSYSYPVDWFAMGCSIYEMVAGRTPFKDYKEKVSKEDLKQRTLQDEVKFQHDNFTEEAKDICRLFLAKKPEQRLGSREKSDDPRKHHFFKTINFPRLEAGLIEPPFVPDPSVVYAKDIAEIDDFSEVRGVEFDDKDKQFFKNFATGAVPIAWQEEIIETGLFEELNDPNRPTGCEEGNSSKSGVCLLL", "note": "Each line is one published result; the experiments were not run side by side."}
{"Structure (SMILES)": "Cc1ccc(C(=O)NCc2ccsc2)cc1C#Cc1cn(C(C)C)c2ncnc(N)c12", "test": "enzyme activity, inhibitor", "conditions": "1 µM", "quantity": "activity vs control", "value": "100%"}
{"Structure (SMILES)": "CO[C@@H](C)c1c(Nc2ccc([C@H](N(C)C(=O)C3CCS(=O)(=O)CC3)C(F)(F)F)cc2)cnc2cc(Cl)nn12", "test": "cell-free assay, competition with immobilised ligand", "conditions": "1 µM", "quantity": "remaining binding", "value": "100%"}
{"Structure (SMILES)": "O=C(Nc1cnn(-c2csc(C(=O)NC3COC3)c2)c1)Nc1c(F)cccc1Cl", "test": "enzyme activity, inhibitor", "conditions": "5 µM", "quantity": "remaining activity", "value": "94%"}
{"Structure (SMILES)": "Cc1ccc(C(=O)Nc2ccc(CN3CCN(C)CC3)c(C(F)(F)F)c2)cc1C#Cc1cnc2cccnn12", "test": "enzyme activity, inhibitor", "conditions": "23.5 nM", "quantity": "remaining activity", "value": "94%"}
{"Structure (SMILES)": "N#CCCc1ccc2c(c1)-c1[nH]c3ccc([N+](=O)[O-])cc3c1CC(=O)N2", "test": "cell-free assay", "conditions": "0.5 µM", "quantity": "remaining signal", "value": "97.7%"}
{"Structure (SMILES)": "C[C@@H]1CCN(c2nccc(-c3cnn4ncccc34)n2)C1", "test": "binding", "conditions": "1 µM", "quantity": "remaining binding", "value": "82%"}
{"Structure (SMILES)": "Cc1c(NC(=O)c2cc(C(N)=O)nc3cc(F)ccc23)c(C(F)(F)F)nn1Cc1ccc(C#N)cc1", "test": "cell-free assay, competition with immobilised ligand", "conditions": "1 µM", "quantity": "remaining binding", "value": "75%"}
{"Structure (SMILES)": "O=C(Nc1cnn(-c2csc(C(=O)NC3COC3)c2)c1)Nc1ccccc1Cl", "test": "enzyme activity, inhibitor", "conditions": "5 µM", "quantity": "remaining activity", "value": "96.4%"}
{"Structure (SMILES)": "O=C1NC(=O)c2cc(Nc3ccc(F)cc3)c(Nc3ccc(F)cc3)cc21", "test": "cell-free assay", "conditions": "0.5 µM", "quantity": "remaining signal", "value": "106%"}
{"Structure (SMILES)": "O=C(O)[C@@H]1[C@@H](Cn2nnc3ccccc3c2=O)CC[C@H]1C(=O)c1ccc(OCCC2CCOCC2)cc1", "test": "cell-free assay, competition with immobilised ligand", "conditions": "1 µM", "quantity": "remaining binding", "value": "100%"}
{"Structure (SMILES)": "CC(C)(C)c1nc2c(s1)c1nc(N)ncc1c1ccc(NS(=O)(=O)c3c(F)cccc3F)c(F)c12", "test": "enzyme activity, inhibitor, radiometric", "conditions": "1 µM", "quantity": "remaining activity", "value": "81%"}
{"Structure (SMILES)": "O=C1Nc2ccc(Cl)cc2C1=Cc1cc(Cl)c(O)c(Cl)c1", "test": "cell-free assay", "conditions": "0.5 µM", "quantity": "remaining signal", "value": "97.3%"}
{"Structure (SMILES)": "Nc1ncnc2occ(-c3ccc(NC(=O)Nc4cc(C(F)(F)F)ccc4F)cc3)c12", "test": "cell-free assay, inhibitor", "conditions": "20 µM", "quantity": "remaining signal", "value": "77%"}
{"Structure (SMILES)": "CN1CCN(c2cnc3c(C4CCN(C(=O)c5ccc(OC(F)(F)F)cc5N)CC4)ncnc3c2)CC1", "test": "cell-free assay, competition with immobilised ligand", "conditions": "1 µM", "quantity": "remaining binding", "value": "87%"}
{"Structure (SMILES)": "CC(C)(O)[C@H]1CC[C@H](Nc2ccc3ncc(-c4cccc(C(F)(F)F)c4)n3n2)CC1", "test": "enzyme activity, inhibitor", "conditions": "1 µM", "quantity": "remaining activity", "value": "38%"}
{"Structure (SMILES)": "Cc1nc(Cc2cccc(C(F)(F)F)c2)sc1-c1ccc(C(N)=O)nc1", "test": "cell-free assay, competition with immobilised ligand", "conditions": "1 µM", "quantity": "remaining binding", "value": "100%"}
{"Structure (SMILES)": "COc1cc2ncnc(Nc3ccc(Oc4ccccc4)c(C)c3C)c2cc1OC", "test": "enzyme activity, inhibitor", "conditions": "1 µM", "quantity": "inhibition", "value": "0%"}
{"Structure (SMILES)": "CCCOc1ccc(OC)c(F)c1C(=O)c1ccc(C(=O)N[C@@H]2CNC[C@H]2NC(=O)c2ccc3[nH]ncc3c2)cc1", "test": "enzyme activity, inhibitor", "conditions": "10 µM", "quantity": "remaining activity", "value": "107%"}
